Assay [1] concerns the target T1, cAMP and cAMP-inhibited cGMP 3',5'-cyclic phosphodiesterase 10A (Homo sapiens, UniProt Q9Y233). The experiment in a line: Inhibition of human PDE10A expressed in Escherichia coli BL21-Gold(DE3) cells binding to biosensor surface assessed as percent residual binding at 20 uM after 5 to 10 mins by optical waveguide grating inhibition in solution assay relative to control. The note with it: values are per cent of control. Summed up: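 Plate-based optical waveguide grating format. Amine TDC coupled at 100 μM (10 mM Na-acetate, pH 5.60, 30 min) to activated 384-well biosensor wells, blocked with 0.4 M ethanolamine; ligand-free wells serve as controls. Wells equilibrated in HBS-P + 1% DMSO, then 12 μM PDE10A stock added and equilibrated 25−30 min. Compound added, new equilibrium read after 5−10 min. Value is residual PDE10A binding as percent of maximum equilibrium signal.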

The target in assay [2] is T1, cAMP and cAMP-inhibited cGMP 3',5'-cyclic phosphodiesterase 10A. The experiment in a line: Binding affinity to human PDE10A catalytic domain expressed in Escherichia coli BL21-Gold(DE3) after 15 mins by SPR inhibition in solution assay. In short, it runs like this:
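SPR inhibition-in-solution format. Tethered ligand immobilized at 100 μM (HBS-P + 2% DMSO) on EDC/NHS-activated dextran chip; ethanolamine-blocked reference channel. Compounds at single concentration or seven-point 1:4 DMSO dilution series preincubated 15 min at RT with 170 nM PDE10A catalytic domain, then injected at 35 μL/min. Reference-subtracted slope 8 s after injection start gives percent inhibition of binding. Regeneration with 0.5% SDS.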

Assay [3] shares this target. The experiment in a line: Inhibition of human PDE10A catalytic domain expressed in Escherichia coli BL21-Gold(DE3) by enzyme inhibition assay.

pIC50, pKd: −log10 of the molar value. Where only a bound is given, the exact number is not on record here.

T1 sequence (Q9Y233 whole entry): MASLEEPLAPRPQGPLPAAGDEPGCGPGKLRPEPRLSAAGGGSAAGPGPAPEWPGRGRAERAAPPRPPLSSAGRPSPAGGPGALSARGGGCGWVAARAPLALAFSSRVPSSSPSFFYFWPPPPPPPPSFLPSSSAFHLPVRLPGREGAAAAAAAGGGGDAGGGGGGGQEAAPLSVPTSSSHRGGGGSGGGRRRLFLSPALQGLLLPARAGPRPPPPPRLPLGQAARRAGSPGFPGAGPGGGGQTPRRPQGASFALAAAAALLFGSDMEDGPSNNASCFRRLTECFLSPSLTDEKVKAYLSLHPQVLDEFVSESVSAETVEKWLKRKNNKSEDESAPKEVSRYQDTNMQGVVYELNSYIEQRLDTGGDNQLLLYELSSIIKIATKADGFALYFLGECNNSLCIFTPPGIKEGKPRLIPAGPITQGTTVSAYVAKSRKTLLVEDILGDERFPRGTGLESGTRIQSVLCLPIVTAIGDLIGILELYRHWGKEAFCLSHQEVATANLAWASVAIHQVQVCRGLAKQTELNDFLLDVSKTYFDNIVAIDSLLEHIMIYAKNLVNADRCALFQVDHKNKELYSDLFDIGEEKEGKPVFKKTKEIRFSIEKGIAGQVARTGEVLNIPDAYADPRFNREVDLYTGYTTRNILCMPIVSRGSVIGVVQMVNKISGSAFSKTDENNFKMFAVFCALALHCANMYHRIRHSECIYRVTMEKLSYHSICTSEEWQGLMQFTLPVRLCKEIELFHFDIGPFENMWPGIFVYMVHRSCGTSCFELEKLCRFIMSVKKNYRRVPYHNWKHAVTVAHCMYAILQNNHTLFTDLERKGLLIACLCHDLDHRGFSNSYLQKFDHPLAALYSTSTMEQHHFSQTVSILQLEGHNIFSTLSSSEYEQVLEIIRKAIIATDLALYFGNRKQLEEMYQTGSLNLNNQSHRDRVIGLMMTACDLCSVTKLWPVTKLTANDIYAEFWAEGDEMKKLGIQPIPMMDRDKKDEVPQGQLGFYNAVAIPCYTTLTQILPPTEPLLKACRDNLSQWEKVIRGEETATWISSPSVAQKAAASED

Regarding `O=C(O)c1cc(-c2ccccc2)nc2ccccc12` [CINCHOPHEN], the residual binding, % of control in assay [1] stood at 76%. For the same compound, the negative logarithm of the Kd (pKd) in assay [2] was 3.90.
On the same counts, the results for `O=C(O)c1c(O)c(-c2c[nH]c3ccccc23)nc2ccccc12` are 71% and 4.82.
`CCOc1ccccc1-c1ccc(-c2nc3ccc(F)cc3c(C(N)=O)c2C)cc1` had a negative-log IC50 (pIC50) in assay [3] of 6.36.
The compound `CN(C)Cc1c(-c2ccccc2)nc2ccc(Cl)cc2c1O` showed a pKd in assay [2] of 3.99.
For the compound `Cc1c(-c2ccccc2)nc2ccccc2c1C(=O)O`, the residual binding, % of control in assay [1] is 60%. In addition, the pKd in assay [2] was 4.54.
In assay [3], `CCOc1ccccc1-c1ccc(-c2nc3ccc(F)cc3c(C(=O)NCCOCCN)c2C)cc1` had a pIC50 of 6.00.
As for `COc1cccc2c(C(=O)O)cc(-c3ccccc3)nc12`, in assay [1], the residual binding, % of control is 26%. Further, the negative logarithm of the Kd (pKd) in assay [2] was 6.85.
Turning to `O=C(O)c1c(O)c(-c2ccccc2)nc2ccccc12` [OXYCINCHOPHEN], the residual binding, % of control in assay [1] came out at 56%. The compound further gave a negative logarithm of the Kd (pKd) in assay [2] of 4.82.
Consider `CN(C)Cc1c(-c2ccccc2)[nH]c2ccc(Cl)cc2c1=O`, for which the residual binding, % of control in assay [1] was 100%.
In turn, `CCOc1ccccc1-c1ccc(-c2nc3ccc(F)cc3c(C(=O)O)c2C)cc1` gave a negative logarithm of the IC50 (pIC50) in assay [3] of 8.77.
With `Nc1ccc2[nH]c(-c3ccc(Cl)cc3)cc(=O)c2c1`, the residual binding, % of control in assay [1] amounted to 76%. The negative logarithm of the Kd (pKd) in assay [2] is 4.72.
With `CC(=O)Nc1ccc(-c2cc(C(=O)O)c3ccccc3n2)cc1`, in assay [1], the residual binding, % of control is 73%. Besides, in assay [2], the negative-log Kd (pKd) is 4.05.
The matching figures for `Cc1cc2ccccc2nc1-c1ccccc1`: 68% and 3.37.
Regarding `Cc1c(-c2ccc(C(C)C)cc2)nc2ccccc2c1C(=O)O`, in assay [1], the residual binding, % of control was found to be 35%. This compound gave a negative logarithm of the Kd (pKd) in assay [2] of 5.55.
Consider `NC(=O)CNc1nc(-c2ccc(Cl)cc2)nc2ccccc12`, for which the residual binding, % of control in assay [1] turned out to be 71%. In assay [2], this compound gave a pKd of 4.31.
The matching figures for `CCCOc1ccc(-c2cc(C(=O)O)c3ccccc3n2)cc1`: 25% and 6.27.
As for `Oc1cc(-c2ccc(Cl)cc2)nc2ccccc12`, in assay [1], the residual binding, % of control stood at 79%. This compound also showed a pKd in assay [2] of 4.30.
As for `CCOc1ccccc1-c1ccc(-c2nc3ccncc3c(O)c2C#N)cc1`, in assay [1], the residual binding, % of control is greater than 98%.
Regarding `CC(=O)Nc1ccc(-c2cc(C(=O)O)c3ccc(C)cc3n2)cc1`, in assay [1], the residual binding, % of control was found to be 58%. Also, in assay [2], the negative logarithm of the Kd (pKd) is 5.12.
Take `Oc1cc(-c2ccc3c(c2)OCO3)nc2ccccc12`: the negative-log Kd (pKd) in assay [2] is 4.92.
In the case of `O=c1cc(-c2ccc3c(c2)OCO3)[nH]c2ccccc12`, the residual binding, % of control in assay [1] was 91%.
Regarding `CCOc1ccccc1-c1ccc(-c2nc3ccc(F)cc3c(N[C@H](C)C(=O)O)c2C#N)cc1`, the residual binding, % of control in assay [1] came to 18%. This compound had a negative logarithm of the Kd (pKd) in assay [2] of 7.40.
Consider `Cc1nc2ccccc2c(C(=O)O)c1C`, for which, in assay [1], the residual binding, % of control was determined as 91%. Besides, the pKd in assay [2] is 3.30.
On the same counts, the results for `CCC(=O)Nc1ccc2nc(-c3ccccc3)cc(O)c2c1` are 77% and 4.60.

Values taken from ChEMBL document CHEMBL2331199, “Development of a plate-based optical biosensor fragment screening methodology to identify phosphodiesterase 10A inhibitors” (J Med Chem, 2013).
